Source: PMC5099097 (Antiviral research, 2016)

Columns and labels:
HCMV T3429 (UL54 mutant) = test: SEAP assay, recombinant GCV-resistant HCMV T3429 on MRC-5 cells; type: cell-based, human cytomegalovirus; conditions: Supplemental Table 1 (values not available)
HCMV T3252 (UL97 mutant) = test: SEAP assay, recombinant GCV-resistant HCMV T3252 on MRC-5 cells; type: cell-based, human cytomegalovirus; conditions: Supplemental Table 1 (values not available)
HCMV TB40E [1] = test: GCV and p5RD alone and combined, TB40E-Luc on MRC-5 cells; type: cell-based, human cytomegalovirus; conditions: 3 μM GCV alone
HCMV TB40E [2] = test: Luciferase assay: TB40E-Luc infection of MRC-5, HFF, ARPE-19 and HAEC cells; type: cell-based, human cytomegalovirus; conditions: 200 μM peptide added 30 min prior to infection, ARPE-19, HAEC
Outline: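 At 80–85% confluency, cells (MRC-5, HFF, ARPE-19 or HAEC) got 200 μM peptide in 10% FBS/PBS, or vehicle alone, 30 min before HCMV TB40E (luciferase, UL18 promoter) at ~35–50 pfu (~2500–3000 RLU). Inoculum was removed after 60 min at 37 °C. Cells were lysed after 3 days and luminescence read. Uninfected background was subtracted and values normalized to infected untreated cells. Three experiments, three replicates each.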

MCMV = conditions: relative to p5; ref Dogra et al., 2015; Martin et al., 2013; Wall et al., 2011; cited from earlier work
[3] = set-up: species or system BALB/c mice; conditions: mouse, in vivo, iv
HCMV TB40E [4] = test: Luciferase assay: peptide reduction of HCMV TB40E-Luc infection of MRC-5 cells; type: cell-based, human cytomegalovirus; conditions: peptide concentration >200 μM

Molecule | susceptibility of T3429 to GCV (HCMV T3429 (UL54 mutant)) | susceptibility of T3252 to GCV (HCMV T3252 (UL97 mutant)) | reduction in HCMV infection (HCMV TB40E [1]) | reduction of HCMV infection in all cell types (HCMV TB40E [2]) [%] | blocks MCMV infection more efficiently than p5 (fold) (MCMV) [x] | time by which the majority of the peptide was excreted or degraded [3] [h] | time retained at high levels in the spleen, liver and kidneys post injection [3] | reduction of HCMV infection (HCMV TB40E [4]) [%]
Nc1nc(O)c2ncn(COC(CO)CO)c2n1 [GCV, ganciclovir] | resistant to high concentrations | resistant to high concentrations | ~ 95% |  |  |  |  | 
GGGYSRAQRAQARQARQAQRARGARQ [p5R] |  |  |  | > 80 | 2 | ≤ 4 | rapidly dehalogenated and/or excreted | ≥ 90
